Key:
[1] = Plasma concentration in human with uncomplicated malaria at 31 mg/kg, perorally once daily for 3 days measured at day 20; type: ADME, organism-based; design: dose 31 mg/kg, route oral; settings: po, read-out: MIC
How it was run: (§1)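 Plasma piperaquine concentrations were simulated from the final NONMEM population model (500 simulations at each sampling time up to day 63). This followed oral dihydroartemisinin-piperaquine at a 55 mg/kg piperaquine phosphate total, given once daily at 0, 24 and 48 h or as four doses at 0, 8, 24 and 48 h.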

[2] = Apparent oral clearance in healthy human at 25 mg/kg, po after 29 days; type: ADME, organism-based; design: dose 25 mg/kg, route oral; settings: in vivo
[3] = Apparent steady-state volume of distribution with respect to bioavailability in human with uncomplicated malaria at 32 mg/kg, perorally after 35 days; type: ADME, organism-based; settings: in vivo, po, read-out: Vss/F
[4] = Apparent oral clearance in healthy human at 4.2 mg/kg, po after 42 days; type: ADME, organism-based; design: dose 4.2 mg/kg, route oral; settings: in vivo
[5] = Terminal half-life in human with uncomplicated malaria at 31 mg/kg, perorally; type: ADME, organism-based; design: dose 31 mg/kg, route oral; settings: in vivo, po
How it was run: (§2)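 Population PK in 98 uncomplicated falciparum patients given dihydroartemisinin-piperaquine orally (55 mg/kg piperaquine phosphate total, 3- or 4-dose regimen). Patients gave a pretreatment sample, 2–4 early-window samples and one sample on days 7–63. Plasma piperaquine was measured by SPE-LC-UV. Log concentrations were fitted by NONMEM (FO/FOCE) to a two-compartment first-order absorption model with regimen as covariate.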

[6] = AUC (0 to 60 days) in children with uncomplicated malaria at 31 mg/kg, perorally; type: ADME, organism-based; design: time < 1440 hr, dose 31 mg/kg, route oral; settings: human, plasma, po
How it was run: (§3)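 Oral dihydroartemisinin-piperaquine, supervised, with no food restriction, in patients aged 3–55 y. The total dose of 55 mg/kg piperaquine phosphate was given as four doses (0, 8, 24, 48 h) or three doses (0, 24, 48 h). Sparse plasma sampling ran to day 63, measured by SPE-LC-UV (LLOQ 5 or 2.5 ng/ml). AUCs came from individual NONMEM two-compartment estimates. Children were ≤12 y and <30 kg.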

[7] = AUC (0 to 63 days) in uncomplicated malaria patient at 31 mg/kg, perorally four-dose treatment regimen; type: ADME, organism-based; design: time < 1512 hr, dose 31 mg/kg, route oral; settings: human, plasma, po; how it was run: as §3
[8] = Apparent steady-state volume of distribution with respect to bioavailability in human with uncomplicated malaria at 31 mg/kg, perorally after 63 days; type: ADME, organism-based; settings: in vivo, po, read-out: Vss/F; how it was run: as §2
[9] = AUC (3 to 20 days) in children with uncomplicated malaria at 31 mg/kg, perorally; type: ADME, organism-based; design: dose 31 mg/kg, route oral; settings: human, plasma, po; how it was run: as §3
[10] = test system: Homo sapiens; experiment: Apparent intercompartmental clearance with respect to bioavailability in human with uncomplicated malaria at 31 mg/kg, perorally; type: ADME, organism-based; settings: in vivo, po; how it was run: as §2
[11] = Apparent volume of distribution with respect to bioavailability in human with uncomplicated malaria at 31 mg/kg, perorally; type: ADME, organism-based; settings: in vivo, po, read-out: Vc/F; how it was run: as §2
[12] = Terminal half-life in healthy human at 4.2 mg/kg, po after 42 days; type: ADME, organism-based; design: dose 4.2 mg/kg, route oral; settings: in vivo
[13] = AUC (3 to 20 days) in human adult with uncomplicated malaria at 31 mg/kg, perorally; type: ADME, organism-based; design: dose 31 mg/kg, route oral; settings: plasma, po; how it was run: as §3
[14] = Plasma concentration in human with uncomplicated malaria at 31 mg/kg, perorally at day 28; type: ADME, organism-based; design: dose 31 mg/kg, route oral; settings: po; how it was run: as §1
[15] = AUC (3 to 20 days) in uncomplicated malaria patient at 31 mg/kg, perorally four-dose treatment regimen; type: ADME, organism-based; design: dose 31 mg/kg, route oral; settings: human, plasma, po; how it was run: as §3
[16] = Apparent steady-state volume of distribution with respect to bioavailability in human with uncomplicated malaria at 31 mg/kg, perorally; type: ADME, organism-based; settings: in vivo, po, read-out: Vss/F; how it was run: as §2
[17] = Apparent oral clearance in human with uncomplicated malaria at 31 mg/kg, perorally after 63 days; type: ADME, organism-based; design: dose 31 mg/kg, route oral; settings: in vivo; how it was run: as §2
[18] = Apparent oral clearance in human with uncomplicated malaria at 32 mg/kg, perorally after 35 days; type: ADME, organism-based; design: dose 32 mg/kg, route oral; settings: in vivo
[19] = AUC (3 to 20 days) in uncomplicated malaria patient at 31 mg/kg, perorally once daily for 3 days; type: ADME, organism-based; design: dose 31 mg/kg, route oral; settings: human, plasma, po; how it was run: as §3
[20] = Terminal half-life in healthy human at 25 mg/kg, po after 29 days; type: ADME, organism-based; design: dose 25 mg/kg, route oral; settings: in vivo
[21] = AUC (0 to 63 days) in human with uncomplicated malaria at 31 mg/kg, perorally once daily for 3 days; type: ADME, organism-based; design: time < 1512 hr, dose 31 mg/kg, route oral; settings: plasma, po; how it was run: as §3
[22] = Plasma concentration in human with uncomplicated malaria at 31 mg/kg, perorally four-dose treatment regimen measured at day 20; type: ADME, organism-based; design: dose 31 mg/kg, route oral; settings: po, read-out: MIC; how it was run: as §1
[23] = Apparent oral clearance in human with uncomplicated malaria at 35 mg/kg, perorally after 35 days; type: ADME, organism-based; design: dose 35 mg/kg, route oral; settings: in vivo
[24] = Terminal half-life in human with uncomplicated malaria at 31 mg/kg, perorally after 63 days; type: ADME, organism-based; design: dose 31 mg/kg, route oral; settings: in vivo, po; how it was run: as §2
[25] = Terminal elimination half-life in human with uncomplicated malaria at 31 mg/kg, perorally; settings: in vivo, po
[26] = Terminal half-life in human with uncomplicated malaria at 35 mg/kg, perorally after 35 days; type: ADME, organism-based; design: dose 35 mg/kg, route oral; settings: in vivo, po
[27] = Terminal half-life in human with uncomplicated malaria at 32 mg/kg, perorally after 35 days; type: ADME, organism-based; design: dose 32 mg/kg, route oral; settings: in vivo, po
[28] = test system: Homo sapiens; experiment: Apparent peripheral volume of distribution with respect to bioavailability in human with uncomplicated malaria at 31 mg/kg, perorally; type: ADME, organism-based; settings: in vivo, po; how it was run: as §2
[29] = Apparent oral clearance in high-fat fed healthy human at 4.2 mg/kg, po after 42 days; type: ADME, organism-based; design: dose 4.2 mg/kg, route oral; settings: in vivo
[30] = AUC (0 to 60 days) in human adult with uncomplicated malaria at 31 mg/kg, perorally; type: ADME, organism-based; design: time < 1440 hr, dose 31 mg/kg, route oral; settings: plasma, po; how it was run: as §3
[31] = Terminal half-life in high-fat fed healthy human at 4.2 mg/kg, po after 42 days; type: ADME, organism-based; design: dose 4.2 mg/kg, route oral; settings: in vivo
[32] = Apparent steady-state volume of distribution with respect to bioavailability in high-fat fed healthy human at 4.2 mg/kg, po after 42 days; type: ADME, organism-based; settings: in vivo, read-out: Vss/F
[33] = Apparent steady-state volume of distribution with respect to bioavailability in healthy human at 4.2 mg/kg, po after 42 days; type: ADME, organism-based; settings: in vivo, read-out: Vss/F
[34] = Apparent oral clearance in human with uncomplicated malaria at 31 mg/kg, perorally; type: ADME, organism-based; design: dose 31 mg/kg, route oral; settings: in vivo; how it was run: as §2

Compound Clc1ccc2c(N3CCN(CCCN4CCN(c5ccnc6cc(Cl)ccc56)CC4)CC3)ccnc2c1 [PIPERAQUINE] has a concentration at 72 h [1] of 12 ng/mL, a CL/F [2] of 16.7 mL/min/kg and a Vd/F [3] of 574 L/kg. It also gave a CL/F [4] of 19 mL/min/kg, a half-life [5] of 28 days and an AUC(0-t) at 1440 h [6] of 25900 ng·h/mL. It also gave an AUC(0-t) at 1512 h [7] of 20700 ng·h/mL, a Vd/F [8] of 874 L/kg and an AUC(0-t) [9] of 7580 ng·h/mL. It also gave a CL/F [10] of 131 L/h, a Vd/F [11] of 8660 L and a half-life [12] of 20 days. The AUC(0-t) [13] was 8650 ng·h/mL, the concentration at 28 day [14] was under 10 ng/mL and the AUC(0-t) [15] was 9070 ng·h/mL. It also gave a Vd/F [16] of 38100 L, a CL/F [17] of 23.3 mL/min/kg and a CL/F [18] of 15 mL/min/kg. It also gave an AUC [19] of 8650 ng·h/mL, a half-life [20] of 12 days and an AUC at 1512 h [21] of 19400 ng·h/mL. For the same compound, the concentration at 20 day [22] was 13 ng/mL, the CL/F [23] was 30.8 mL/min/kg and the half-life [24] was 28 days. The half-life [25] was 27.8 days, the half-life [26] was 14 days and the half-life [27] was 23 days. The Vp/F [28] was 24000 L, the CL/F [29] was 10 mL/min/kg and the AUC(0-t) at 1440 h [30] was 19400 ng·h/mL. It also gave a half-life [31] of 21 days, a Vd/F [32] of 365 L/kg and a Vd/F [33] of 716 L/kg. It also gave a CL/F [34] of 1100 mL/min.
